High-throughput results: PubChem BioAssay, several laboratories
Diaph inh CS: inhibits diaphorase or chemically oxidizes, flagging diaphorase assay artifacts. inhibition, % at 20 µM. diaphorase resazurin-to-resorufin fluorescence, NADH, 16 min; bacterial (C. kluyveri) enzyme, not human. 190,000 tested, 0.69% active;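 active means primary screen inhibition at 20 µM above a set limit, cut at about 50% in these data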;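 further: plate controls were DMSO with full reaction for no effect and wells lacking NADH for full effect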
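Test system: bacterial diaphorase enzyme (C. kluyveri); Quantity: 0.14 U/mL diaphorase, enzyme working solution; Times: reaction incubation of 16 min at room temperature; Measured by: fluorescence of resorufin formed from resazurin, Ex 544/Em 590 nm; Benchmarks: positive control minus NADH, DMSO neutral control.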
Diaph act CS: counter-screen for diaphorase-based assays: diaphorase activators and chemical reducers. Diaphorase/resazurin coupled assay, resorufin fluorescence, 16 min; hits give high values; 1 = vehicle wells, 0 = NADH-free wells. activation factor at 20 µM. 190,000 tested, 0.005% active. AID 1229;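 active means diaphorase activity raised at least twofold by the compound at 20 µM; inactive means activation factor below 2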
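Material: Clostridium kluyveri diaphorase, purified enzyme; Quantity: enzyme 0.07 U/mL final; Medium: HEPES pH 7.4 buffer with MgCl2 and Tween 20; Dosing: single compound dose of 20 µM, 1% DMSO final; Schedule: 16 min reaction at room temperature; Measured by: red resorufin fluorescence at 544/590 nm excitation/emission.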
G6PDH counter: L. mesenteroides G6PDH inhibition counter-screen | Purified L. mesenteroides G6PDH, diaphorase/resazurin coupled fluorescence, 45 min | inhibition, % at 5 µM | 200,000 tested, 0.12% active
Redox H2O2 prof: compounds producing H2O2 with reducing agent – biochemical, NIH compound library profiling, artefact control for MLSCN library redox annotation, primary screen | DTT-dependent redox cycling H2O2, phenol red/HRP absorbance; 100% = 100 µM peroxide control, 0% = buffer | activation, % at 10 µM | 200,000 tested, 0.03% active | AID 878;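 active means activation of at least 50% relative to the plate's high and low controls in the primary single-dose screen; inactive means activation below 50%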;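 further: compound incubated with DTT at 0.8 mM final as the reducing agent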
Lmaj promast: inhibitors of Leishmania major promastigote growth; Leishmania major promastigotes, resazurin fluorescence viability; inhibition, % at 10 µM; 200,000 tested, 9% active;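 further: promastigotes grown with compound for 44 hours at 28 °C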
PfGluPho inh: PfG6PD (Plasmodium falciparum) enzyme inhibition; PfGluPho enzyme, NADPH resazurin-diaphorase fluorescence; AID 504690; inhibition, % at 20 µM; 350,000 tested, 0.78% active;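 active means inhibition reaching at least a set limit at 20 µM in the primary screen, cut at about 59% in these data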;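 further: 0% = DMSO wells with substrate and 100% = DMSO wells lacking glucose-6-phosphate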
The depositor's hits bear a star. The sample as a whole holds a higher share of hits than the screen did. Unless noted, no stated cut-off is given here; in the data, active means inhibition above about 50%; inactive means the rest.

How did O=C(Nc1ccc(N2CCOCC2)cc1)c1ccc(Cl)c(S(=O)(=O)N2CCCC2)c1 do in these assays?
PfGluPho inh: 6.1

What do the screens show for `Cc1ccc(NS(=O)(=O)c2ccc(Cl)nc2)c(C)c1`?
PfGluPho inh: 8.2

How did O=C(COc1ccc(S(=O)(=O)N2CCCCC2)cc1)NCc1cccnc1 do in these assays?
Diaph inh CS: 7.6; Diaph act CS: 0.9; G6PDH counter: 11.4; Redox H2O2 prof: 0.2; Lmaj promast: -5.1; PfGluPho inh: -5.5

How did CC1(CC(=O)N/N=C/c2cc(Br)c(O)cc2O)OCCO1 do in these assays?
Diaph inh CS: 22.7; Diaph act CS: 0.8; G6PDH counter: -2.4; Redox H2O2 prof: -3.7; Lmaj promast: 90.9*; PfGluPho inh: -4.3

Results for O=S(=O)(Cc1ccccc1)NCC1CCCN(Cc2ccc3nonc3c2)C1 (centres undefined) ?
Diaph inh CS: 12.8; Diaph act CS: 0.9; G6PDH counter: 20.2; Redox H2O2 prof: -0.1; Lmaj promast: 92.5*; PfGluPho inh: -0.8

How did COc1cc(/C=N/NC(=O)C(Cc2c[nH]c3ccccc23)NC(=O)OCC(C)C)cc([N+](=O)[O-])c1OCc1ccccc1 (centres undefined) do in these assays?
Diaph inh CS: 70.9*; Diaph act CS: 0.3; G6PDH counter: 15.1; Redox H2O2 prof: 0.2; Lmaj promast: 90.7*; PfGluPho inh: -4.4

Results for COc1cc(C)cc(OC)c1OCC(=O)Nc1cc(C)on1 ?
PfGluPho inh: -3.9

Results for CN(C)S(=O)(=O)c1cccc(NC(=O)NCCCl)c1 ?
PfGluPho inh: -15.1

What do the screens show for `COc1cccc(NC(=O)CN(C)C(=O)c2ccc(-c3ccccc3Cl)o2)c1`?
PfGluPho inh: -1.5

How did CN(CC(=O)Nc1cccc(F)c1)CC(=O)N(C)CC(=O)Nc1ccccc1Br do in these assays?
PfGluPho inh: 0.7

What do the screens show for `O=C1CC(/C=C/c2ccccn2)=Nc2ccccc2N1`?
Diaph inh CS: 5.9; Diaph act CS: 0.9; G6PDH counter: -0.2; Redox H2O2 prof: 0.1; Lmaj promast: 81.8*; PfGluPho inh: -8.3

What do the screens show for `OC(CSc1ccccc1)CN1CCN(c2ccc(Cl)cc2)CC1` (centres undefined)?
PfGluPho inh: 4.2

What do the screens show for `Clc1ccc(CNc2nnnn2-c2ccccc2)c(Cl)c1`?
Diaph inh CS: 7.1; Diaph act CS: 0.9; G6PDH counter: 24.4; Redox H2O2 prof: 0.5; Lmaj promast: 11.1; PfGluPho inh: -13.0

What do the screens show for `O=C(CCn1cnc2ccccc2c1=O)Nc1cccc(Cl)c1Cl`?
Diaph inh CS: 9.3; Diaph act CS: 0.9; G6PDH counter: 11.9; Redox H2O2 prof: 0.4; Lmaj promast: 16.7; PfGluPho inh: 6.5

What do the screens show for `Cc1onc(-c2ccccc2)c1C(=O)NC(=S)NNC(=O)c1ccccc1O`?
Diaph inh CS: 22.4; Diaph act CS: 0.8; G6PDH counter: 0.0; Redox H2O2 prof: -0.3; Lmaj promast: 66.9*; PfGluPho inh: -32.5

How did CCCCCCCCCCCCOC(=O)C[N+](C)(C)C do in these assays?
PfGluPho inh: -12.0

What do the screens show for `CCN1CCN(c2ncnc3c2sc(=S)n3-c2ccccc2)CC1`?
Diaph inh CS: 7.5; Diaph act CS: 0.9; G6PDH counter: -9.2; Redox H2O2 prof: -1.0; Lmaj promast: 51.6*; PfGluPho inh: -16.1

Results for CC(=O)c1ccc(OCCCC(=O)Nc2cccc(S(=O)(=O)N(C)C)c2)cc1 ?
Diaph inh CS: 15.7; Diaph act CS: 0.8; G6PDH counter: 14.4; Redox H2O2 prof: -0.6; Lmaj promast: 58.4*; PfGluPho inh: -16.9

What do the screens show for `N#Cc1ccsc1NC(=O)CN1CCN(S(=O)(=O)c2ccc3ccccc3c2)CC1`?
Diaph inh CS: 21.3; Diaph act CS: 0.8; G6PDH counter: 0.3; Lmaj promast: 64.6*; PfGluPho inh: -1.0

How did CC1CCN(CC(O)COCCOc2ccc(Br)cc2)CC1 (centres undefined) do in these assays?
Diaph inh CS: 14.7; Diaph act CS: 0.9; G6PDH counter: 8.2; Redox H2O2 prof: 0.3; Lmaj promast: 82.3*; PfGluPho inh: 5.3

What do the screens show for `S=C(Nc1cc(Cl)cc(Cl)c1)NC1CCN(Cc2ccccc2)CC1`?
PfGluPho inh: 16.5

How did Cc1cccc(C(=O)NNC(=S)NC(=O)c2cccs2)c1 do in these assays?
PfGluPho inh: -34.0

Results for CCOc1ccc(-n2c(=S)sc3c(=O)[nH]c(SCC(=O)N4CCC(C)CC4)nc32)cc1 ?
Diaph inh CS: 61.7*; Diaph act CS: 0.4; G6PDH counter: -0.1; Redox H2O2 prof: 0.3; Lmaj promast: -11.8; PfGluPho inh: -28.9

What do the screens show for `c1ccc(Cn2c(CNc3nc4ccccc4n3CCN3CCCCC3)nc3ccccc32)cc1`?
Diaph inh CS: 8.3; Diaph act CS: 0.9; G6PDH counter: 5.6; Redox H2O2 prof: 0.6; Lmaj promast: 99.7*; PfGluPho inh: 13.0

How did COc1ccc(CN(Cc2cccnc2)S(=O)(=O)c2ccc(-n3cnnn3)c(C)c2)cc1OC do in these assays?
Diaph inh CS: 31.6; Diaph act CS: 0.7; G6PDH counter: -2.6; Redox H2O2 prof: 1.6; Lmaj promast: 86.6*; PfGluPho inh: 0.1

How did CC(C)Oc1ccc(C(=O)CCN2CCCCC2)cc1 do in these assays?
Diaph inh CS: 14.8; Diaph act CS: 0.9; G6PDH counter: 2.7; Redox H2O2 prof: -0.2; Lmaj promast: 90.0*; PfGluPho inh: 3.2

Results for Cc1cc(C)c2c(=O)n(CC(=O)NCCCN3CCOCC3)sc2n1 ?
Diaph inh CS: -7.4; Diaph act CS: 1.1; G6PDH counter: 16.2; Redox H2O2 prof: -1.6; Lmaj promast: -6.3; PfGluPho inh: 70.3*

How did O=C1CC(C(=O)O)S/C(=N\NC(=O)c2ccc(F)cc2)N1 (centres undefined) do in these assays?
Diaph inh CS: 18.4; Diaph act CS: 0.8; G6PDH counter: 15.3; Redox H2O2 prof: 0.0; Lmaj promast: 72.9*; PfGluPho inh: -10.0

What do the screens show for `CN1CCN(C(=S)NC(=O)c2ccc(Cl)cc2)CC1`?
Diaph inh CS: 30.0; Diaph act CS: 0.7; G6PDH counter: 10.2; Redox H2O2 prof: -0.6; Lmaj promast: -8.3; PfGluPho inh: 17.0

What do the screens show for `CN(CC(=O)Nc1ccc(S(=O)(=O)N2CCCC2)cc1)Cc1ccc(Cl)cc1Cl`?
Diaph inh CS: 18.9; Diaph act CS: 0.8; G6PDH counter: 10.7; Redox H2O2 prof: 0.1; Lmaj promast: 86.1*; PfGluPho inh: 12.3

Results for COc1ccc(/C=N/NC(=O)CCSc2nc3ccccc3s2)cc1OC ?
Diaph inh CS: 31.8; Diaph act CS: 0.7; G6PDH counter: -1.0; Redox H2O2 prof: 0.0; Lmaj promast: 13.1; PfGluPho inh: 6.1
